Measurements taken from ChEMBL document CHEMBL4725355, “Design, Synthesis, and Preclinical Evaluation of 3-Methyl-6-(5-thiophenyl)-1,3-dihydro-imidazo[4,5-b]pyridin-2-ones as Selective GluN2B Negative Allosteric Modulators for the Treatment of Mood Disorders” (J Med Chem, 2020).
≈ marks a conversion by molar mass, not a printed value.

How the values were obtained:
[1] = Negative allosteric modulation of human GluN1a/GluN2C receptor expressed in CHO cells assessed as inhibition of glutamate and glycine-induced calcium flux preincubated for 5 mins followed by glutamate and glycine addition and measured after 5 mins by calcium 5 dye based FLIPR assay; type: cell-based
How it was run: (§1)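 Tet-On CHO T-Rex cells expressing hGluN1a with GluN2A, 2B, 2C or 2D, plated at 20,000 cells/well and induced 24 h before the assay in the presence of ketamine. Cells loaded 1 h at room temperature with Calcium 5 dye, pH 7.4 HEPES buffer. Compound added 5 min, then glutamate (~EC80) plus 10 µM glycine for 5 min; FLIPR fluorescence normalized to control wells. Three independent runs in duplicate (two for some).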

[2] = Drug level in Sprague-Dawley rat brain striatum at 0.03 mg/kg, iv after 120 min by LC-MS/MS analysis; type: ADME, organism-based; conditions: read-out: Drug uptake
How it was run: (§2)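 Single i.v. dose of 0.03 mg/kg in 50% (w/v) PEG/water, pH 7.4; rats n=3 per group, killed at 5, 10, 30, 60 and 120 min. Cerebellum, cortex, striatum and hippocampus dissected, weighed and homogenized; drug quantified by LC-MS/MS and normalized to tissue weight. P<0.05 taken as significant versus cerebellum.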

[3] = Intrinsic clearance in rat liver microsomes at 1 uM after 5 to 60 mins in presence of NADPH by LC-MS/MS analysis; type: ADME, Microsome; conditions: time 5-60 min, read-out: CLH
[4] = Half life in Sprague-Dawley rat at 0.5 mg/kg, iv or 2.5 mg/kg, po using 1:1 PEG-400/water formulation by LC-MS/MS analysis; type: ADME, organism-based; conditions: in vivo
How it was run: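 Rats dosed 0.5 mg/kg i.v. and 2.5 mg/kg p.o., n=3 ± SD. Default vehicle is 20% HP-β-CD; one PK set used 1:1 PEG400/water and another 30% SBE-β-CD.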

[5] = Intrinsic clearance in cynomolgus monkey liver microsomes at 1 uM after 5 to 60 mins in presence of NADPH by LC-MS/MS analysis; type: ADME, Macaca fascicularis, Microsome; conditions: time 5-60 min, read-out: CLH
[6] = Tmax in Sprague-Dawley rat brain at 3 mg/kg, po by LC-MS/MS analysis; type: ADME, organism-based
How it was run: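 Rats dosed orally at 3 mg/kg in 20% HP-β-CD. Brain concentrations were measured over a 6 h time course (0.5, 2, 6 h) alongside ex vivo GluN2B occupancy, n=2.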

[7] = Metabolic stability in human liver microsomes assessed as extraction ratio at 1 uM after 5 to 60 mins in presence of NADPH by LC-MS/MS analysis; type: ADME, Microsome; conditions: time 5-60 min, read-out: ERH
How it was run: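 Human and rat liver microsomes, run in duplicate; stability reported as microsomal extraction ratio.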

[8] = Negative allosteric modulation of human GluN1a/GluN2A receptor expressed in CHO cells assessed as inhibition of glutamate and glycine-induced calcium flux preincubated for 5 mins followed by glutamate and glycine addition and measured after 5 mins by calcium 5 dye based FLIPR assay; type: cell-based; how it was run: as §1
[9] = Cmax in Sprague-Dawley rat at 500 mg/kg/day, po administered as nanosuspension measured for 14 days measured post last dose by LC-MS/MS analysis; type: ADME, organism-based; parameters: route oral, time 14 day, dose 500 mg/kg/day; conditions: in vivo
How it was run: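 Repeated daily oral dosing of the nanosuspension to rats for 14 days, up to 500 mg/kg/day.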

[10] = Tmax in dog at 0.5 mg/kg, po by LC-MS/MS analysis; type: ADME, organism-based, Canis lupus familiaris; conditions: in vivo
[11] = AUC (infinity) in Sprague-Dawley rat at 2.5 mg/kg, po by LC-MS/MS analysis; type: ADME, organism-based; parameters: time infinity, route oral, dose 2.5 mg/kg; conditions: in vivo
How it was run: (§3)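 Rat PK with IV and PO dosing, n=3. The usual doses were 0.5 mg/kg IV and 2.5 mg/kg PO in 20% HP-β-CD. One compound was instead given at 0.1 mg/kg IV and 0.5 mg/kg PO.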

[12] = Clearance in Sprague-Dawley rat at 0.5 mg/kg, iv by LC-MS/MS analysis; type: ADME, organism-based; conditions: in vivo; how it was run: as §3
[13] = Drug level in Sprague-Dawley rat brain hippocampus at 0.03 mg/kg, iv after 30 min by LC-MS/MS analysis; type: ADME, organism-based; conditions: read-out: Drug uptake; how it was run: as §2
[14] = biological target: Cytochrome P450 2D6 (Homo sapiens, UniProt P10635); experiment: Inhibition of CYP2D6 in human liver microsomes using dextromethorphan as substrate measured after 15 mins by LC-MS/MS analysis; type: ADME
How it was run: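 Human liver microsomes incubated with isoform-specific probe substrates and the test compound at concentrations up to 20 µM. IC50 derived from inhibition of metabolite formation; mean of two independent experiments, with known specific inhibitors as positive controls.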

[15] = Displacement of 3-[3H] 1-(azetidin-1-yl)-2-[6-(4-fluoro-3-methyl-phenyl)pyrrolo[3,2-b]pyridin-1-yl]ethanone from GluN1a/GluN2B receptor in rat cortex membranes measured after 2 hrs by liquid scintillation counting method; type: cell membranes
How it was run: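 Rat adult cortex was homogenized in 50 mM Tris pH 7.4, and membranes were washed by centrifugation. Membranes were incubated with the [3H] pyrrolopyridine tracer and test compound for 2 h at room temperature with shaking. Non-specific binding was defined with 10 µM CP-101,606. Bound tracer was separated by filtration on PEI-soaked GF/B filters and counted by liquid scintillation. Ki was obtained from a competition fit using tracer Kd; three independent runs in duplicate.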

[16] = Half life in dog at 0.1 mg/kg, iv by LC-MS/MS analysis; type: ADME, organism-based, Canis lupus familiaris; conditions: in vivo
[17] = AUC (infinity) in dog at 0.5 mg/kg, po by LC-MS/MS analysis; type: ADME, organism-based, Canis lupus familiaris; parameters: time infinity, route oral, dose 0.5 mg/kg; conditions: in vivo
[18] = Drug level in Sprague-Dawley rat brain cerebellum at 0.03 mg/kg, iv after 30 min by LC-MS/MS analysis; type: ADME, organism-based; conditions: read-out: Drug uptake; how it was run: as §2
[19] = biological target: Cytochrome P450 3A4 (Homo sapiens, UniProt P08684); experiment: Time-dependent inhibition of CYP3A4 in human liver microsomes at 10 uM using midazolam as substrate by LC-MS/MS analysis; type: ADME
How it was run: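 CYP3A4 time-dependent inhibition in human liver microsomes. The compound (0.4 to 10 μM) was tested with and without 30 min preincubation. IC50 was taken from percent activity remaining versus vehicle, averaged over two independent experiments. A >2-fold IC50 shift after preincubation was the threshold for time-dependent inhibition.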

[20] = Oral bioavailability in dog at 0.5 mg/kg by LC-MS/MS analysis; type: ADME, organism-based, Canis lupus familiaris; conditions: in vivo
[21] = Tmax in monkey at 0.5 mg/kg, po by LC-MS/MS analysis; type: ADME, organism-based, Macaca mulatta; conditions: rhesus monkey, in vivo
[22] = Cmax in monkey at 0.5 mg/kg, po by LC-MS/MS analysis; type: ADME, organism-based, Macaca mulatta; parameters: route oral, dose 0.5 mg/kg; conditions: rhesus monkey, in vivo
[23] = Ex vivo receptor occupancy at GluN2B in po dosed Sprague-Dawley rat assessed as 3-[3H] 1-(azetidin-1-yl)-2-[6-(4-fluoro-3-methyl-phenyl)pyrrolo[3,2-b]pyridin-1-yl]-ethanone labelling measured after 60 mins by autoradiography; type: functional, organism-based
How it was run: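 Oral dosing at 8 dose levels in 20% HP-β-CD; 3 rats per group. GluN2B occupancy in hippocampus measured 60 min post dose by ex vivo radiotracer autoradiography and calculated versus naïve controls, mean ± SEM. Plasma concentrations paired with occupancy to derive EC50 and dose ED50.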

[24] = Half life in monkey at 0.5 mg/kg, po by LC-MS/MS analysis; type: ADME, organism-based, Macaca mulatta; conditions: rhesus monkey, in vivo
[25] = Rattus norvegicus, Sprague-Dawley, po, 1 h, time 60 min

Cytochrome P450 3A4, sequence (P08684 whole entry): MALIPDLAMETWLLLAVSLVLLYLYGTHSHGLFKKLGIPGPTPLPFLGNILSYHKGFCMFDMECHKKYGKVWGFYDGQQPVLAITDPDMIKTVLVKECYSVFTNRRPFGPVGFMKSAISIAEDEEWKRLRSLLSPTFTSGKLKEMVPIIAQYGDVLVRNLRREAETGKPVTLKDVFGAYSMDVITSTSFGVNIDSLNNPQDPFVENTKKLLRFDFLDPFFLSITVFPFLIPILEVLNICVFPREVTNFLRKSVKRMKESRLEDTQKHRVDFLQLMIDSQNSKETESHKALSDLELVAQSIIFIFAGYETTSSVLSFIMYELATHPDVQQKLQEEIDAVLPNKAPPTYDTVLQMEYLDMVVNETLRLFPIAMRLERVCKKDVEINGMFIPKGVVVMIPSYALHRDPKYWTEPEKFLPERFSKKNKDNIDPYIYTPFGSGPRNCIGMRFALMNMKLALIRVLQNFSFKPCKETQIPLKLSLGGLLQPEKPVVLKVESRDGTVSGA
Cytochrome P450 2D6, sequence (P10635 whole entry, canonical isoform): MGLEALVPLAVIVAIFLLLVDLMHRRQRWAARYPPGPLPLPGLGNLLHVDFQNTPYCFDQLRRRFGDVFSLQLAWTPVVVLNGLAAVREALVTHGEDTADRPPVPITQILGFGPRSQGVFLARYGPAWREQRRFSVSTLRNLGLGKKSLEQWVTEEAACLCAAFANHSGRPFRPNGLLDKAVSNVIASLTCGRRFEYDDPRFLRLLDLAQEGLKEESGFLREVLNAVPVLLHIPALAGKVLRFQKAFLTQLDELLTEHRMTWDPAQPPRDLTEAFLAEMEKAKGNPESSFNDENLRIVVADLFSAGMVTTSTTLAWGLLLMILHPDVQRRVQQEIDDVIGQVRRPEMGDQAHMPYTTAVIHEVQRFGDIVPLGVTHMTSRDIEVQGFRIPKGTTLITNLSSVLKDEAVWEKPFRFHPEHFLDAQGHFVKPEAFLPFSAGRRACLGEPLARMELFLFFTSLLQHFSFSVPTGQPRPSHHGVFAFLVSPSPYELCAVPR

- IC50 [1]: > 10 µM
- concentration at 2 h [2]: 9.8 ng/mL
- microsomal CLint at 1 µM [3]: 26.3 µL/min/mg
- half-life [4]: 48 min
- microsomal CLint at 1 µM [5]: 16.6 µL/min/mg
- Tmax [6]: 30 min
- hepatic extraction ratio at 1 µM [7]: < 0.3
- IC50 [8]: > 10 µM
- Cmax [9]: 21700 ng/mL
- Tmax [10]: 15 min
- AUC(0-inf) [11]: 1830 ng·h/mL
- clearance [12]: 30 mL/min/kg
- concentration at 0.5 h [13]: 22.7 ng/mL
- IC50 [14]: 15 µM
- Ki [15]: 0.016 µM
- half-life [16]: 48 min
- AUC(0-inf) [17]: 268 ng·h/mL
- concentration at 0.5 h [18]: 13.8 ng/mL
- TDI [19]: Not Active
- bioavailability [20]: 43%
- Tmax [21]: 60 min
- Cmax [22]: 167 ng/mL
- EC50 ([23]; Rattus norvegicus, Sprague-Dawley): 0.407 µg/mL (≈ 1.03 µM)
- half-life [24]: 60 min
Compound: Cn1c(=O)n(CC(=O)N2CCC2)c2cc(-c3ccc(C(F)(F)F)s3)cnc21
- ED50 [23, 25]: 0.86 mg/kg
- ED70 [23, 25]: 1.44 mg/kg
- EC70 ([23]; time 60 min, 1 h): 0.716 µg/mL (≈ 1.81 µM)
- fEC70 ([23]; time 60 min, 1 h): 40 ng/mL
